ChEMBL document CHEMBL3813690, “Synthesis and Th1-immunostimulatory activity of α-galactosylceramide analogues bearing a halogen-containing or selenium-containing acyl chain” (Bioorg Med Chem, 2016)
Calls of active or inactive are those of the source. The calls are words filed in the database; no cut-off is given here.

Assays:
Assay type in all cases: cell-based
Mus musculus [1] = species on record: Mus musculus; experiment: Activity at CD1d in C57BL/6 mouse splenocytes assessed as production of IL4 at 100 nM after 48 hrs by ELISA relative to KRN7000
Procedure, shortened: (§1)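 Freshly prepared mouse splenocytes, washed three times by centrifugation in medium, counted in Türk's solution, seeded at 3 × 10⁵ cells/well in RPMI1640 with 10% FBS and 1% penicillin–streptomycin. Ligands dissolved in pyridine (1 mg/mL stock), diluted in medium to final 10, 30, 100, 300 and 1000 nM. Incubated 48 h at 37 °C; supernatant IFN-γ and IL-4 measured by ELISA. KRN7000 as positive control.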

Mus musculus [2] = species on record: Mus musculus; experiment: Activity at CD1d in C57BL/6 mouse splenocytes assessed as ratio of IFN-gamma production to IL4 production at 100 nM after 48 hrs by ELISA; procedure, shortened: as §1
Mus musculus [3] = species on record: Mus musculus; experiment: Activity at CD1d in C57BL/6 mouse splenocytes assessed as production of IL4 at 10 to 1000 nM after 48 hrs by ELISA; procedure, shortened: as §1
Mus musculus [4] = species on record: Mus musculus; experiment: Activity at CD1d in C57BL/6 mouse splenocytes assessed as production of IFN-gamma at 10 to 1000 nM after 48 hrs by ELISA; procedure, shortened: as §1
Mus musculus [5] = species on record: Mus musculus; experiment: Activity at CD1d in C57BL/6 mouse splenocytes assessed as production of IFN-gamma at 100 nM after 48 hrs by ELISA relative to KRN7000; procedure, shortened: as §1

CCCCCCCCCCCCCC[C@@H](O)[C@@H](O)[C@H](CO[C@H]1O[C@H](CO)[C@H](O)[C@H](O)[C@H]1O)NC(=O)CCCCCCCCCCCCCCCC[Se]CCCCCCCC
Activity (Mus musculus [1]): 35%
Ratio (Mus musculus [2]): 2.9
Activity (Mus musculus [3]): Active
Activity (Mus musculus [4]): Active
Activity (Mus musculus [5]): 103%

CCCCCCCCCCCCCC[C@@H](O)[C@@H](O)[C@H](CO[C@H]1O[C@H](CO)[C@H](O)[C@H](O)[C@H]1O)NC(=O)CCCCCCCCCCCCCCCCCCCCCCCCBr
Activity (Mus musculus [1]): 19%
Ratio (Mus musculus [2]): 4.4
Activity (Mus musculus [3]): Active
Activity (Mus musculus [4]): Active
Activity (Mus musculus [5]): 84%

CCCCCCCCCCCCCC[Se]CCCCCCCCCCC(=O)N[C@@H](CO[C@H]1O[C@H](CO)[C@H](O)[C@H](O)[C@H]1O)[C@H](O)[C@H](O)CCCCCCCCCCCCCC
Activity (Mus musculus [1]): 39%
Ratio (Mus musculus [2]): 3.3
Activity (Mus musculus [3]): Active
Activity (Mus musculus [4]): Active
Activity (Mus musculus [5]): 130%

CCCCCCCCCCCCCC[C@@H](O)[C@@H](O)[C@H](CO[C@H]1O[C@H](CO)[C@H](O)[C@H](O)[C@H]1O)NC(=O)CCCCCCCCCCCCCCCCCCCCCCCCF
Activity (Mus musculus [1]): 21%
Ratio (Mus musculus [2]): 5
Activity (Mus musculus [3]): Active
Activity (Mus musculus [4]): Active
Activity (Mus musculus [5]): 104%

CCCCCCCCCCCCCC[C@@H](O)[C@@H](O)[C@H](CO[C@H]1O[C@H](CO)[C@H](O)[C@H](O)[C@H]1O)NC(=O)CCCCCCCCCCCCCCCCCCCCCCCCCl
Activity (Mus musculus [1]): 18%
Ratio (Mus musculus [2]): 3.8
Activity (Mus musculus [3]): Active
Activity (Mus musculus [4]): Active
Activity (Mus musculus [5]): 68%

CCCCCCCCCCCCCCCCCCCCCCCCCC(=O)N[C@@H](CO[C@H]1O[C@H](CO)[C@H](O)[C@H](O)[C@H]1O)[C@H](O)[C@H](O)CCCCCCCCCCCCCC
Activity (Mus musculus [3]): Active
